*1 amine or outer side, *2 acyl side, *3 side chain or, on linkers, in order; H or OH if unused. Where a SMILES comes first, the peptide text is derived from it. Bridges are numbered along the chain shown (N, C = ends). [ ]: non-standard residue; d: D form. The star is where a group is joined. Staurosporine = CO[C@@H]1[C@H](N(C)*)C[C@H]2O[C@]1(C)n1c3ccccc3c3c4c(c5c6ccccc6n2c5c31)C(=O)NC4; Suc = O=C(CCC(=O)[*:2])[*:1]; Dap = NC[C@H](N)C(=O)O; βAla = NCCC(=O)O

Test [1] has as its target 3-phosphoinositide-dependent protein kinase 1 (Homo sapiens) (UniProt O15530). Put plainly: Ratio of compound to staurosporine binding affinity to PDK1 in presence of DTT.
The target in test [2] is Cyclin-dependent kinase 19 (Homo sapiens) (UniProt Q9BWU1). Put plainly: Binding affinity to human CDK11 at 500 nM by cell-based competition binding assay relative to control in presence of DTT. The method, boiled down: (§1)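 Kinase binding profiling ran on a commercial (Ambit) competitive binding screen against a panel of 90 kinases. The screen used reducing conditions with 7.5 mM DTT. To withstand the DTT, the bivalent ligand was tested as its amide isostere, with the disulfide replaced. A staurosporine derivative carrying a 3 β-alanine linker was run as the reference compound.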
Sequence of Cyclin-dependent kinase 19 (Homo sapiens) (Q9BWU1 whole entry): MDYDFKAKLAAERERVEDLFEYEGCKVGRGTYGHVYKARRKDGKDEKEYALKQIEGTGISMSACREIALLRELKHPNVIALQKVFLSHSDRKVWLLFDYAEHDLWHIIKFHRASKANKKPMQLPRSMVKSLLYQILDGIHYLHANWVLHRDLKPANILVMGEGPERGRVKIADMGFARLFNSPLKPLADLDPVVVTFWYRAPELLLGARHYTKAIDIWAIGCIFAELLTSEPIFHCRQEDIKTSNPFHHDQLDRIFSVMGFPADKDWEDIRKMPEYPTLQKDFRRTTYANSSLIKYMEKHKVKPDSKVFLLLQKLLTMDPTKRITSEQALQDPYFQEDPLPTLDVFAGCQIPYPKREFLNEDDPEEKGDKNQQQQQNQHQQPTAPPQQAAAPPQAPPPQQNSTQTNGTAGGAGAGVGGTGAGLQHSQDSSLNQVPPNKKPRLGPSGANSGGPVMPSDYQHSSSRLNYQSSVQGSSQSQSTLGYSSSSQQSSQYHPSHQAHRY

Test [3] addresses Tyrosine-protein kinase JAK2 (Homo sapiens) (UniProt O60674). Put plainly: Binding affinity to human JAK2 kinase domain 2 at 500 nM by cell-based competition binding assay relative to control in presence of DTT. In outline:
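Competition binding screen (Ambit) across a panel of 90 kinases, scoring test ligand displacement of each kinase's binding relative to control. The screen ran under reducing conditions with 7.5 mM DTT.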

In test [4] the target is Tyrosine-protein kinase ABL1 (Homo sapiens) (UniProt P00519). Put plainly: Binding affinity to human ABL1 at 500 nM by cell-based competition binding assay relative to control in presence of DTT. In outline:
as §1

Test [5] concerns the target RAC-alpha serine/threonine-protein kinase (Homo sapiens) (UniProt P31749). Put plainly: Binding affinity to human AKT1 at 500 nM by cell-based competition binding assay relative to control in presence of DTT. The method, boiled down:
as §1

Test [6] concerns the target Dual specificity mitogen-activated protein kinase kinase 1 (Homo sapiens) (UniProt Q02750). In words: Binding affinity to human MEK1 at 200 nM by cell-based competition binding assay relative to control in presence of DTT. In outline:
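Kinase binding profile from a commercial panel of 90 kinases, run as a competitive binding assay. The panel was screened under reducing conditions of 7.5 mM DTT. Signal was compared with the untreated control.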

Test [7] has as its target Proto-oncogene tyrosine-protein kinase receptor Ret (Homo sapiens) (UniProt P07949). In words: Binding affinity to human RET at 200 nM by cell-based competition binding assay relative to control in presence of DTT.
Test [8] deals with T1, Serine/threonine-protein kinase DCLK1 (Homo sapiens) (UniProt O15075).
T1 sequence (whole entry): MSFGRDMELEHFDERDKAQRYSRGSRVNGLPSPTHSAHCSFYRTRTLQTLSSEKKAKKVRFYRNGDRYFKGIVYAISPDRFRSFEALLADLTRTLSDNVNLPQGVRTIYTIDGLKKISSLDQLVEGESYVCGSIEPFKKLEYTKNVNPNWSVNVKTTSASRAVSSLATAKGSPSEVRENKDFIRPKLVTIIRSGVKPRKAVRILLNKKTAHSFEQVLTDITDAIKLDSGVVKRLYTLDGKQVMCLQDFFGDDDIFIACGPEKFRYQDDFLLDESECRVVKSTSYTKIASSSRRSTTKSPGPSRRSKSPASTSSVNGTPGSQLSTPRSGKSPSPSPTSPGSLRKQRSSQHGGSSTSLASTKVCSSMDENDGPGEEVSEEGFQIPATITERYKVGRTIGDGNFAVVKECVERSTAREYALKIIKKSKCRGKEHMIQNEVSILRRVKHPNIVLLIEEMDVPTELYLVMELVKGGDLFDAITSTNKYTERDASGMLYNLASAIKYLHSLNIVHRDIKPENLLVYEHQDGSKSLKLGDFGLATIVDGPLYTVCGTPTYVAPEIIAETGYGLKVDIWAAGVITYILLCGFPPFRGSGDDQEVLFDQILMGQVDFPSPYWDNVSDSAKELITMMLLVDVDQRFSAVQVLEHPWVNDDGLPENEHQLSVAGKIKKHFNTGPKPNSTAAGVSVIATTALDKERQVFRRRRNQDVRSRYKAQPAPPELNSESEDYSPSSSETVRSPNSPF
In words: Binding affinity to human DCAMKL1 at 200 nM by cell-based competition binding assay relative to control in presence of DTT. The method, boiled down:
(§2)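 Commercial (Ambit) competitive kinase-binding panel of 90 kinases measured the binding profile. Run under reducing conditions of 7.5 mM DTT. Binding is expressed relative to control.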

Test [9] has as its target Aurora kinase B (Homo sapiens) (UniProt Q96GD4). Put plainly: Binding affinity to human aurora kinase B at 50 nM by cell-based competition binding assay relative to control in presence of DTT.
Test [10] concerns the target Receptor tyrosine-protein kinase erbB-2 (Homo sapiens) (UniProt P04626). Put plainly: Binding affinity to human ERBB2 at 50 nM by cell-based competition binding assay relative to control in presence of DTT. The method, boiled down:
as §2

The target of test [11] is Tyrosine-protein kinase ABL1 (Homo sapiens) (UniProt P00519). In words: Binding affinity to human ABL1 at 50 nM by cell-based competition binding assay relative to control in presence of DTT. The method, boiled down: as §1
Sequence of Tyrosine-protein kinase ABL1 (Homo sapiens) (P00519 whole entry): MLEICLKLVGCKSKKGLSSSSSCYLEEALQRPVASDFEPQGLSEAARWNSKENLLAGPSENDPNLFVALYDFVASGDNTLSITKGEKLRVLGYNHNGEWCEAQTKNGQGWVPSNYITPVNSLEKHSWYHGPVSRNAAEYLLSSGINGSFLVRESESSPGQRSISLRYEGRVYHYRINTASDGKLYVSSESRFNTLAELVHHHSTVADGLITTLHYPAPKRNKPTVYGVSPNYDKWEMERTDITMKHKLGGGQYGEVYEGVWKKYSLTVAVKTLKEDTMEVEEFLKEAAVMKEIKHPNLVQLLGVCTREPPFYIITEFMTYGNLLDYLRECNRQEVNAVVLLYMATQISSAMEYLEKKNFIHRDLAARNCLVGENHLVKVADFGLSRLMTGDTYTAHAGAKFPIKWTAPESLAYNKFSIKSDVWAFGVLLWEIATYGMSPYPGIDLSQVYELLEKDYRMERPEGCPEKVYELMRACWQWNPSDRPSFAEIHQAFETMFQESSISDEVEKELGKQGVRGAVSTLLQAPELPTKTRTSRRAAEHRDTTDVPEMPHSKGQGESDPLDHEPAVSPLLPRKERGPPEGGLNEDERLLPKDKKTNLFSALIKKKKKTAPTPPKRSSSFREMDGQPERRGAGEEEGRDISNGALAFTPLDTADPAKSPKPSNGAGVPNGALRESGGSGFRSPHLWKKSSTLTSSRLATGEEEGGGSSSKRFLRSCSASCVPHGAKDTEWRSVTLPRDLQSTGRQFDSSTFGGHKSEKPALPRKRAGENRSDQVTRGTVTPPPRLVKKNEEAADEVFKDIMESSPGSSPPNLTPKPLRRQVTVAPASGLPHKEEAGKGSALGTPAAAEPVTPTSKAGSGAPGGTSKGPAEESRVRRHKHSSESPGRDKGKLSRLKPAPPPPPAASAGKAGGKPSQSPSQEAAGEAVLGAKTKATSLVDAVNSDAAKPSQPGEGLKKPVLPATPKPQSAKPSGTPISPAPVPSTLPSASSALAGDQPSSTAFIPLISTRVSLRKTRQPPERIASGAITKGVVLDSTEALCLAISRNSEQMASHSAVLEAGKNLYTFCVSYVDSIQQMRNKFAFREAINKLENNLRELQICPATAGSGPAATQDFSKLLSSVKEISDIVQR
For test [12], the target named is Cyclin-dependent kinase 16 (Homo sapiens) (UniProt Q00536). Put plainly: Binding affinity to human PCTK1 at 50 nM by cell-based competition binding assay relative to control in presence of DTT.
Sequence of Cyclin-dependent kinase 16 (Homo sapiens) (Q00536 whole entry): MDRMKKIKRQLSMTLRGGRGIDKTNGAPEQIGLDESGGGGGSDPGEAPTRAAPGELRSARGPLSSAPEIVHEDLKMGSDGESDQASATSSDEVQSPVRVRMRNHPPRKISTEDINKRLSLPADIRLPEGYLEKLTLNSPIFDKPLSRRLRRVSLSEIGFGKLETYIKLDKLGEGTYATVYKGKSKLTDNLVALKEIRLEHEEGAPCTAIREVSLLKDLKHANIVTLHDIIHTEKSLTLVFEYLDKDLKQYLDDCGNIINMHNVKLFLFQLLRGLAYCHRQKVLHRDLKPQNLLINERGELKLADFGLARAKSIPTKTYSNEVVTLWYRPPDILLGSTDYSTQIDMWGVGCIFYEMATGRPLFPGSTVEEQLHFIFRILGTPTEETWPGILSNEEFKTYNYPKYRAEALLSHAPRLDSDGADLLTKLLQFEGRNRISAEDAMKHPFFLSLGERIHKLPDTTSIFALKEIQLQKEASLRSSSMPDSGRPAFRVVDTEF
The target in test [13] is Serine/threonine-protein kinase PAK 2 (Homo sapiens) (UniProt Q13177). In words: Binding affinity to human PAK2 at 50 nM by cell-based competition binding assay relative to control in presence of DTT.
Test [14] deals with Macrophage colony-stimulating factor 1 receptor (Homo sapiens) (UniProt P07333). In words: Binding affinity to human CSF1R at 50 nM by cell-based competition binding assay relative to control in presence of DTT. The method, boiled down:
as §2

Test [15] has as its target T2, TGF-beta receptor type-1 (Homo sapiens) (UniProt P36897).
T2 sequence (whole entry): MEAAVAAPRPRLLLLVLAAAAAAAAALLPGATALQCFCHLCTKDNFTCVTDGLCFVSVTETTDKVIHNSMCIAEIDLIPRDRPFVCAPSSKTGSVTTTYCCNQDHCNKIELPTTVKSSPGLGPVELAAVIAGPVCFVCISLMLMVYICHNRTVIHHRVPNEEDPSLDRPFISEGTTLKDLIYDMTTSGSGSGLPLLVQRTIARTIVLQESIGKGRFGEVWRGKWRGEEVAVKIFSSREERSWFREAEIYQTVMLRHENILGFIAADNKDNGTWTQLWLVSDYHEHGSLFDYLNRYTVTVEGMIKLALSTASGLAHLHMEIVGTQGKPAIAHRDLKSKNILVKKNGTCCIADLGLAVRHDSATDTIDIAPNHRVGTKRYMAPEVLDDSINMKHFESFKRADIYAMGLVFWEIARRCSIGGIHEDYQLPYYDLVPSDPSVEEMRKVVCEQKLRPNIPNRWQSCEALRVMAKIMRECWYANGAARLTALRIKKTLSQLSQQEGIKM
In words: Binding affinity to human TGFBR1 at 50 nM by cell-based competition binding assay relative to control in presence of DTT.

Test [16] concerns the target Angiopoietin-1 receptor (Homo sapiens) (UniProt Q02763). In words: Binding affinity to human TIE2 at 50 nM by cell-based competition binding assay relative to control in presence of DTT.

Sequence of RAC-alpha serine/threonine-protein kinase (Homo sapiens) (P31749 whole entry): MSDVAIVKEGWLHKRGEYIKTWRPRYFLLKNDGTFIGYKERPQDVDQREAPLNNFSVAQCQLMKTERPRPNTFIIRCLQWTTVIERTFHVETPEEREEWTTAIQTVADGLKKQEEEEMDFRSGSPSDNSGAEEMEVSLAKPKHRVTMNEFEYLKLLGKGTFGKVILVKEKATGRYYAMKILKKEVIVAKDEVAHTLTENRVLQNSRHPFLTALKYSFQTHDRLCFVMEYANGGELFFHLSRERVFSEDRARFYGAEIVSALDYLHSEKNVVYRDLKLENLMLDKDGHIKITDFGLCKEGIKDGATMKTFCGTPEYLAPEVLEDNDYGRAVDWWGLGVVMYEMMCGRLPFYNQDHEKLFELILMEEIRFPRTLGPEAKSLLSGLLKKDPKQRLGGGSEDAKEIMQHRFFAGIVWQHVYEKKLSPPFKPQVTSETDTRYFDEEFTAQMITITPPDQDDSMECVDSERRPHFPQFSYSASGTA
Sequence of 3-phosphoinositide-dependent protein kinase 1 (Homo sapiens) (O15530 whole entry, looked up): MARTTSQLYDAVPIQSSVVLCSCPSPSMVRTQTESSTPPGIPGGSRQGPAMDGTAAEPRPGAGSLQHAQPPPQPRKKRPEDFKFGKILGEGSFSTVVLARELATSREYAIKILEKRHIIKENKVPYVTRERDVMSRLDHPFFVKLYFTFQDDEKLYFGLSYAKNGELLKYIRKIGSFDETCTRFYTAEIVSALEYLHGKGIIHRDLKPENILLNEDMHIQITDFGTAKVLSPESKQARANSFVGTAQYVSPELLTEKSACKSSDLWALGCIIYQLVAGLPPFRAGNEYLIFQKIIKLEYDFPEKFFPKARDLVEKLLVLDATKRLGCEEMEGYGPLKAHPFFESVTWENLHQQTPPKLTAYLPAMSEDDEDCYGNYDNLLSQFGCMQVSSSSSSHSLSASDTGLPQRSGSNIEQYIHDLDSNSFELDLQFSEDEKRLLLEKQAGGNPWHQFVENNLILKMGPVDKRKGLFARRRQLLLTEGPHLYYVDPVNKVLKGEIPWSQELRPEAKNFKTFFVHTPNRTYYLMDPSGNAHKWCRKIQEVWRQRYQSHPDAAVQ
Sequence of Dual specificity mitogen-activated protein kinase kinase 1 (Homo sapiens) (Q02750 whole entry): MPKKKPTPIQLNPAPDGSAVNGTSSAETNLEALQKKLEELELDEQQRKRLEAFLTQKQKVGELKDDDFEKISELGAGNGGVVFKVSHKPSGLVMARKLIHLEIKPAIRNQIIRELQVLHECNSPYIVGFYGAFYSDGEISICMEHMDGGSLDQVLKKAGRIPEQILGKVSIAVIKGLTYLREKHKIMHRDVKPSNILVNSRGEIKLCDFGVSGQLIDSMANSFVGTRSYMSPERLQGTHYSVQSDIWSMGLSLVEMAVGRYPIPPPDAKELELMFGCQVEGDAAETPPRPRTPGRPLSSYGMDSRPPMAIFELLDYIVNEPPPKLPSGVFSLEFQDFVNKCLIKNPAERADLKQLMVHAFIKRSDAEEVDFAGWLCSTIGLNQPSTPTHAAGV
Sequence of Aurora kinase B (Homo sapiens) (Q96GD4 whole entry): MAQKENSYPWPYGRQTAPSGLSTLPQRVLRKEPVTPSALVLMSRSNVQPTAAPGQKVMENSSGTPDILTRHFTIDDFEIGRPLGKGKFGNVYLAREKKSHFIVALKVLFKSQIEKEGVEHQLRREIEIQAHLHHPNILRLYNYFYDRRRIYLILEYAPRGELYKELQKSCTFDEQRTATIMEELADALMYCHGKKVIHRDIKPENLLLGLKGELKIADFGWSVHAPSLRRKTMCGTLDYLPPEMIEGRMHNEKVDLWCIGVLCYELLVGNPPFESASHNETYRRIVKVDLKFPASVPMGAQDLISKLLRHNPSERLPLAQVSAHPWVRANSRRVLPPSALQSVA
Sequence of Macrophage colony-stimulating factor 1 receptor (Homo sapiens) (P07333 whole entry): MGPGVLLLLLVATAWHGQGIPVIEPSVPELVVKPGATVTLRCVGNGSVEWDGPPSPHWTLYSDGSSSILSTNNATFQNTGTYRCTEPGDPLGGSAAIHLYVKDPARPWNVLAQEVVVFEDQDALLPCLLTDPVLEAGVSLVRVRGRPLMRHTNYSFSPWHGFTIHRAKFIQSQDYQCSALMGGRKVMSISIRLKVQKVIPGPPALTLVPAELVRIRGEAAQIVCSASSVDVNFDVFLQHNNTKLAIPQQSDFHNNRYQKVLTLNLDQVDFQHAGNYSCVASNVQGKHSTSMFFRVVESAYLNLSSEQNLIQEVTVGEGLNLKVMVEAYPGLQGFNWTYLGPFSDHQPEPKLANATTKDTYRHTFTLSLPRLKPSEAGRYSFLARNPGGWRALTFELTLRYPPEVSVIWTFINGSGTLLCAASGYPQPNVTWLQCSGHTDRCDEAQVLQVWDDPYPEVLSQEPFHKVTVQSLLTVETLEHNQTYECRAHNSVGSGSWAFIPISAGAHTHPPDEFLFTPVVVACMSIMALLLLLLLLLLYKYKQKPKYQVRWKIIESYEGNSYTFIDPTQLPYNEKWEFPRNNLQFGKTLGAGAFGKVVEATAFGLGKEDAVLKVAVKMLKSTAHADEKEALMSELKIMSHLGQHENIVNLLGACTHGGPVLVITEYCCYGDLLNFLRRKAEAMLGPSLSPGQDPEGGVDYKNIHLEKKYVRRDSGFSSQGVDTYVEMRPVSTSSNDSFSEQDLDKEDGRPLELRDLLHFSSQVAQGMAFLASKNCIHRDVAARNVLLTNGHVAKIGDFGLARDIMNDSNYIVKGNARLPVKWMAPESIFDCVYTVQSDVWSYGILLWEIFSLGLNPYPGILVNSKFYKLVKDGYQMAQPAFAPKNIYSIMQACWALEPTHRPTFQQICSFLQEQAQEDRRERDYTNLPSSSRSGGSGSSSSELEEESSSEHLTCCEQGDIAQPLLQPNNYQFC

Regarding `CO[C@@H]1[C@H](N(C)C(=O)CCC(=O)NCCC(=O)NCCC(=O)NCCC(N)=O)C[C@H]2O[C@]1(C)n1c3ccccc3c3c4c(c5c6ccccc6n2c5c31)C(=O)NC4`, in [1], the Selectivity ratio came to 52. Also, the Activity in test [2] turned out to be 61%; in [3] it was 2.4%; in [4] it was 68%; in [5], 100%.
As to `CO[C@@H]1[C@H](N(C)C(=O)CCC(=O)NCCC(=O)NCCC(=O)NCCC(=O)NCCC(=O)NCCC(=O)NCCC(=O)NCCC(=O)N[C@H]2CSSC[C@@H](C(=O)NCC(N)=O)NC(=O)CNC(=O)[C@H](Cc3ccccc3)NC(=O)[C@H](C(C)C)NC(=O)[C@H](CCCNC(=N)N)NC(=O)[C@H](Cc3ccccc3)NC(=O)[C@H](C(C)C)NC2=O)C[C@H]2O[C@]1(C)n1c3ccccc3c3c4c(c5c6ccccc6n2c5c31)C(=O)NC4` ({Staurosporine-Suc-βAla-βAla-βAla-βAla-βAla-βAla-βAla}-CVFRVFGCG-NH2; disulfide 1-8), the Activity in [6] stood at 100%; in test [7], 40%; in test [8], 100%.
As to `CO[C@@H]1[C@H](N(C)C(=O)CCC(=O)NCCC(=O)NCCC(=O)NCCC(=O)NCCC(=O)NCCC(=O)NCCC(=O)NCCC(=O)N[C@H]2CNC(=O)C[C@@H](C(N)=O)NC(=O)CNC(=O)[C@H](Cc3ccccc3)NC(=O)[C@H](C(C)C)NC(=O)[C@H](CCCNC(=N)N)NC(=O)[C@H](Cc3ccccc3)NC(=O)[C@H](C(C)C)NC2=O)C[C@H]2O[C@]1(C)n1c3ccccc3c3c4c(c5c6ccccc6n2c5c31)C(=O)NC4` ({Staurosporine-Suc-βAla-βAla-βAla-βAla-βAla-βAla-βAla}-[Dap]VFRVFGD-NH2; lactam 1-8), the Activity came to 33% in [9]; 100% in test [10]; 94% in test [11]; 98% in test [12]; 72% in [13]; 83% in [14]. Besides, the Activity in [15] and in test [16] was 100% throughout.
